Test results from ChEMBL document CHEMBL1944509, “Methyl-monofluorination of ibuprofen selectively increases its inhibitory activity toward cyclooxygenase-1 leading to enhanced analgesic activity and reduced gastric damage in vivo” (Bioorg Med Chem Lett, 2011).
pIC50: −log10 of the molar value.

Columns and labels:
[1] = Drug level in ICR mouse brain at 5 mg/kg, iv after 4 hrs by HPLC/MS/MS analysis; type: ADME, organism-based; design: dose 5 mg/kg, route intravenous; conditions: read-out: Drug uptake
Mus musculus = assay: Analgesic activity in Swiss albino mouse assessed as inhibition of acetic acid-induced writhing at 30 mg/kg, ig administered 1 hr before acetic acid challenge measured 10 mins post acetic acid challenge; type: functional; conditions: po, route intragastric
How it was run: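 Male Swiss albino mice (22–24 g), three groups, n = 8; drug suspended in 0.5% CMC given i.g. (0.3 ml/10 g) 1 h before i.p.-unspecified injection of 1% (v/v) acetic acid at 0.1 ml/10 g. Writhes counted for 10 min starting 10 min after acetic acid; activity as percent decrease in writhing versus vehicle control; mean ± SEM, ANOVA then t-test.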

Nucleic Acid = assay: Ratio of drug level in brain to plasma in ICR mouse at 5 mg/kg, iv after 1 hr by HPLC/MS/MS analysis; type: ADME, organism-based; design: dose 5 mg/kg, route intravenous
[2] = target: Prostaglandin G/H synthase 1 (Homo sapiens, UniProt P23219); assay: Ratio of ibuprofen IC50 to compound IC50 for human COX1 in HEL 92.1.7 cells
[3] = target: T1, Prostaglandin G/H synthase 2 (Homo sapiens, UniProt P35354); assay: Inhibition of COX2 in LPS-stimulated and PMA-treated human U937 cells assessed as PGE2 production after 15 mins by ELISA; type: cell-based, U-937
T1 sequence (P35354 whole entry): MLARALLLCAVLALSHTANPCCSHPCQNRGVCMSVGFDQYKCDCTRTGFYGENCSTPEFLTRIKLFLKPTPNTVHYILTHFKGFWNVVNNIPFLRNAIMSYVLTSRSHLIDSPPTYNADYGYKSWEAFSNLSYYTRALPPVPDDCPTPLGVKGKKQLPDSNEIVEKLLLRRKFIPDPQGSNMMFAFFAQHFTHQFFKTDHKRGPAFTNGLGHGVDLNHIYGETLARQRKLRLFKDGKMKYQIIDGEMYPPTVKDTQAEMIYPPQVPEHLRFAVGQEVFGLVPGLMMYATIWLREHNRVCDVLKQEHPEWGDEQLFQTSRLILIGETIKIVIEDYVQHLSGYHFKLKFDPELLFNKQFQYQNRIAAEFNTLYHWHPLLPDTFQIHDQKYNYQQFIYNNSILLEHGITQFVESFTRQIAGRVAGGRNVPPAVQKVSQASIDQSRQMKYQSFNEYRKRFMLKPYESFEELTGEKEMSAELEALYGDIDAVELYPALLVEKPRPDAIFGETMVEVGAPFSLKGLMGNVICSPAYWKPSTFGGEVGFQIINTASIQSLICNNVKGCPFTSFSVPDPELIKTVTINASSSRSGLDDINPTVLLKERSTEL

[4] = Apparent volume of distribution in ICR mouse at 5 mg/kg, iv; type: ADME, organism-based; design: dose 5 mg/kg, route intravenous; conditions: in vivo, read-out: Vz

| SMILES | concentration at 4 h [1] [ng/g] | inhibition in vivo at 30 mg/kg (Mus musculus) [%] | BPR (Nucleic Acid) [mL/g] | Ratio IC50 [2] | pIC50 [3] | Vd [4] [L/kg] |
| --- | --- | --- | --- | --- | --- | --- |
| CC(C)Cc1ccc([C@H](C)C(=O)O)cc1 [DEXIBUPROFEN] | 41.5 | 68.7 | – | – | – | – |
| CC(C)Cc1ccc([C@H](CF)C(=O)O)cc1 | – | – | 0.041 | 80 | 6.28 | 0.27 |
